The results in this text go back to ChEMBL document CHEMBL2380290, “Neonicotinic analogues: selective antagonists for α4β2 nicotinic acetylcholine receptors” (Bioorg Med Chem, 2013).

Experiment [1] concerns the target T1, Neuronal acetylcholine receptor; alpha4/beta2 (Homo sapiens, UniProt P17787+P43681). Nature of the experiment: Displacement of [3H]cytisine from human alpha4beta2 nAChR overexpressed in human SHEP cells after 75 mins by liquid scintillation spectrometric analysis. The format is cell-based. In a few lines:
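SH-EP1-hα4β2 membrane homogenates (30–50 µg protein) were incubated with 1 nM [3H]cytisine for 75 min at 4 °C in Tris binding saline, pH 7.0. Filtration on PEI-soaked GF/C filters, scintillation counting. Four experiments in triplicate.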
Background: Loss of bound radioactivity is the signal in a displacement assay; it reports binding, not function.

Experiment [2] has as its target T2, Neuronal acetylcholine receptor subunit alpha-7 (Homo sapiens, UniProt P36544). Nature of the experiment: Displacement of [125I]alpha-bungarotoxin from human alpha7 nAChR overexpressed in human SH-SY5Y cells after 120 mins by liquid scintillation spectrometric analysis. In kind it is cell-based.
Experiment [3] addresses T1, Neuronal acetylcholine receptor; alpha4/beta2. As to the kind of experiment: Antagonist activity at (alpha4beta2)2alpha4 nAChR (unknown origin) expressed in Xenopus oocytes assessed as inhibition of acetylcholine-induced current after 2 mins by two-electrode voltage clamp assay. In kind it is cell-based, Oocyte. (In two-electrode clamp one electrode senses voltage and the other passes current.)

For experiment [4] the target is unchanged. As to the kind of experiment: Antagonist activity at (alpha4beta2)2beta2 nAChR (unknown origin) expressed in Xenopus oocytes assessed as inhibition of acetylcholine-induced current after 2 mins by two-electrode voltage clamp assay. In kind it is cell-based, Oocyte.
In experiment [5] the target is Nicotinic acetylcholine receptor alpha4/beta2/alpha5 (Homo sapiens, UniProt P17787+P30532+P43681). As to the kind of experiment: Antagonist activity at (alpha4beta2)2alpha5 nAChR (unknown origin) expressed in Xenopus oocytes assessed as inhibition of acetylcholine-induced current after 2 mins by two-electrode voltage clamp assay. In kind it is cell-based, Oocyte.
In experiment [6] the target is T2, Neuronal acetylcholine receptor subunit alpha-7. Nature of the experiment: Displacement of [125I]alpha-bungarotoxin from human alpha7 nAChR overexpressed in human SH-SY5Y cells at 1 mM after 120 mins by liquid scintillation spectrometric analysis. In kind it is cell-based. The method, boiled down: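 Membranes from SH-SY5Y-hα7 cells (30–50 µg protein) were incubated with 1 nM [125I]α-BgTx in Tris binding saline, pH 7.0, for 120 min at 25 °C. […] GF/C filtration, top test concentration 1 mM. […] Four experiments, triplicate.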

Calls of active or inactive are those of the source. No cut-off for these calls is given here.

T2 sequence (P36544 whole entry): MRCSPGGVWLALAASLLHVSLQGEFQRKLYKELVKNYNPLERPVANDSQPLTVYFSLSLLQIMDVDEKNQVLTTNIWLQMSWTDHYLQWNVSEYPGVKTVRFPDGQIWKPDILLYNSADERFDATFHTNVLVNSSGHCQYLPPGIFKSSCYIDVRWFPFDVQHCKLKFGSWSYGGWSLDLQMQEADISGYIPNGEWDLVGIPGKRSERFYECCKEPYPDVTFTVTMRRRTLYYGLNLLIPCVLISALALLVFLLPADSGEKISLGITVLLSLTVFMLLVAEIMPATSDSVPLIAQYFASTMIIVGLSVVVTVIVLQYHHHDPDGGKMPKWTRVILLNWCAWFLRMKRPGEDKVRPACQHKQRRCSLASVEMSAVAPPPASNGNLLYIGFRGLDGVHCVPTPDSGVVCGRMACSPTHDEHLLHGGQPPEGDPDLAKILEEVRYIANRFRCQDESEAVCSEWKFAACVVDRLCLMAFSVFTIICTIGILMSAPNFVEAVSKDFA
T1 sequence (P17787 whole entry): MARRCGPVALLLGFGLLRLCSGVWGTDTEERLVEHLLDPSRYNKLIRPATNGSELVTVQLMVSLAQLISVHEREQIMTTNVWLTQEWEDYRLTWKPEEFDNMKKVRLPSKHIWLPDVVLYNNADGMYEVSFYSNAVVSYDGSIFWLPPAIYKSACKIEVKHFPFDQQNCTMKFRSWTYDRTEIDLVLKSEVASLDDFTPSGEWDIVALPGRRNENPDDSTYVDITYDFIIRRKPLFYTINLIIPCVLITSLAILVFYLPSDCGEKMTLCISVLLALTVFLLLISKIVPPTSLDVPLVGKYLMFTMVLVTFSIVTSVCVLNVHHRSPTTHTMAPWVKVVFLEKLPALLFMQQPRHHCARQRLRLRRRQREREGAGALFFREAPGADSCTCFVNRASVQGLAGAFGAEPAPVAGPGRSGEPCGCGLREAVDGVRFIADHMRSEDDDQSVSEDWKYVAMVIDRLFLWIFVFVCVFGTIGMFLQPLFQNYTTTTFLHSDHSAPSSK
T1 sequence (P43681 whole entry): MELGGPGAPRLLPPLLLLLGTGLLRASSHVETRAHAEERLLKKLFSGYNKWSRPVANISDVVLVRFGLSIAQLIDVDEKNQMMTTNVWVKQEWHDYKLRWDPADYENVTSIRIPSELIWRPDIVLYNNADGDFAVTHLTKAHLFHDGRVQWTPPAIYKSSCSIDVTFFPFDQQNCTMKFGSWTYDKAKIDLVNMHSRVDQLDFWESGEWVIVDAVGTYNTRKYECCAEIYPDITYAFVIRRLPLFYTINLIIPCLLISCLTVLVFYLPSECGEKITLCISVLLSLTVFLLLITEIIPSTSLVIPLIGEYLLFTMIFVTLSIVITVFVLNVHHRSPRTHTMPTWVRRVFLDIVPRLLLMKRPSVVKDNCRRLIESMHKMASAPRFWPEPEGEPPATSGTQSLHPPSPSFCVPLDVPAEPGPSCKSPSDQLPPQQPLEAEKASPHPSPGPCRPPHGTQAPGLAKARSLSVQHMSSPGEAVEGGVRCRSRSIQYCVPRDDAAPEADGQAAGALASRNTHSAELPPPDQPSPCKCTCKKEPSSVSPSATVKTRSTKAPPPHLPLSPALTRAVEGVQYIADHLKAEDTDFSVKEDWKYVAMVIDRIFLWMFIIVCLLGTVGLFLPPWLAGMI
Nicotinic acetylcholine receptor alpha4/beta2/alpha5, sequence (P17787 whole entry): as the sequence (P17787 whole entry) above
Nicotinic acetylcholine receptor alpha4/beta2/alpha5, sequence (P43681 whole entry): as the sequence (P43681 whole entry) above
Nicotinic acetylcholine receptor alpha4/beta2/alpha5, sequence (P30532 whole entry): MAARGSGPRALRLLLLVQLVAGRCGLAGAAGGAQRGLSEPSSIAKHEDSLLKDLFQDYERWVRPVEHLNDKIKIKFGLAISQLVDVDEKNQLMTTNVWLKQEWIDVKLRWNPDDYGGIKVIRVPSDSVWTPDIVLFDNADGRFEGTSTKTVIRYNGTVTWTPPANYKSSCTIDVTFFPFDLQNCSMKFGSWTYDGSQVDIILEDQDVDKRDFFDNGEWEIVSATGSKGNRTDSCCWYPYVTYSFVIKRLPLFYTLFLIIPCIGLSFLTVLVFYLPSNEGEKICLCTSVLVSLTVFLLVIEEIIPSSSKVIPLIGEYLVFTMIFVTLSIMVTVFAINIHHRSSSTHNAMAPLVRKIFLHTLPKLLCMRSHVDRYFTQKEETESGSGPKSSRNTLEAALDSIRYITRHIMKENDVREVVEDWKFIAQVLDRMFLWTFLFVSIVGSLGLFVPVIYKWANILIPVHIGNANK

A word on the IC50: it is the concentration that gives 50% inhibition. What is called Ki is the dissociation constant of the complex between target and ligand, obtained from inhibition or displacement. A lower Ki goes with higher affinity. In experiment [1], `CN1CCC[C@H]1COC(=O)c1ccc(OCc2ccccc2)nc1` displayed a half-inhibitory concentration (IC50) of 0.166 µM and a Ki of 0.0455 µM. In experiment [2], this molecule displayed an IC50 of 59.1 µM and a Ki of 29.5 µM.
As for `CN1CCC[C@H]1COC(=O)c1ccc(OCc2ccccc2)cc1`, the IC50 was found to be 3.6 µM in experiment [3]; 25.8 µM in experiment [4]; 17.8 µM in experiment [5]; 0.0042 µM in experiment [1]; 2.3 µM in experiment [2]. Moreover, the Ki stood at 0.0012 µM in experiment [1] and 1.1 µM in experiment [2]. Further, the inhibition entry in experiment [1] and in experiment [2] was “Dose-dependent effect” each time.
In experiment [1], `CN1CCC[C@H]1COC(=O)c1cccc([N+](=O)[O-])c1` gave an IC50 of 1.61 µM and a Ki of 0.46 µM. In experiment [2], this molecule registered an IC50 of 464 µM and a Ki of 232 µM.
`CN1CCC[C@H]1COC(=O)c1cnc2ccccc2c1`: in experiment [1], the IC50 was determined as 0.759 µM, the inhibition constant Ki was 0.217 µM and the inhibition result is “Dose-dependent effect”. Further, in experiment [2], the IC50 stood at 97.3 µM; the affinity, expressed as Ki, was 48.7 µM; the inhibition entry was “Dose-dependent effect”.
Regarding `CN1CCC[C@H]1COC(=O)c1cccc(N)c1`, the IC50 in experiment [3] amounted to 1.02 µM; in experiment [4], 4.3 µM; in experiment [5], 480 µM; in experiment [1], 0.0284 µM. In addition, in experiment [6], the inhibition entry is “inactive”. Moreover, the Ki in experiment [1] turned out to be 0.0081 µM. For the same molecule, the inhibition result in experiment [1] and in experiment [2] was “Dose-dependent effect” in each case.
On to `CN1CCC[C@H]1COC(=O)c1ccc(Cl)cc1`, for which the IC50 in experiment [3] turned out to be 95 µM; in experiment [4], 3.6 µM; in experiment [5] it was 6 µM; in experiment [1] it was 0.0394 µM; in experiment [2], 8.9 µM. For the same molecule, the Ki in experiment [1] is 0.0112 µM; in experiment [2], 4.5 µM. For the same molecule, the inhibition result in experiment [1] and in experiment [2] was “Dose-dependent effect” in each case.
For the molecule `CN1CCC[C@H]1COC(=O)c1ccccc1`, the 50% inhibitory concentration (IC50) was determined as 313 µM in experiment [3]; 2.5 µM in experiment [4]; 52.3 µM in experiment [5]; 0.0819 µM in experiment [1]; 13.4 µM in experiment [2]. Moreover, the results for the Ki in experiment [1] and in experiment [2] were 0.0234 µM and 6.7 µM, respectively. Moreover, the inhibition result in experiment [1] and in experiment [2] was “Dose-dependent effect” each time.
On to `CN1CCC[C@H]1COC(=O)c1ccc(Br)cc1`, for which, in experiment [1], the IC50 was determined as 0.0784 µM, affinity was put at a Ki of 0.0224 µM and the inhibition entry was “Dose-dependent effect”. Also, in experiment [2], the IC50 came to 21.1 µM, the Ki was 10.5 µM and the inhibition result was “Dose-dependent effect”.
With `CN1CCC[C@H]1COC(=O)c1ccc(Cl)nc1`, in experiment [1], the IC50 came to 0.528 µM, the Ki amounted to 0.151 µM and the inhibition result was “Dose-dependent effect”. For the same molecule, in experiment [2], the IC50 stood at 58.5 µM, the Ki amounted to 29.3 µM and the inhibition result was “Dose-dependent effect”.
